Reference: ChEMBL document CHEMBL3243972, “Analogues of ornithine as inhibitors of ornithine decarboxylase. New deductions concerning the topography of the enzyme's active site” (J Med Chem, 1978)
Active and inactive are the calls of the source. The calls are words filed in the database; no cut-off is given here.

Key:
[1] = molecular target: T1, Ornithine decarboxylase (Rattus norvegicus, UniProt P09057); test: Competitive inhibition of rat liver ornithine decarboxylase using DL-[1-14C]ornithine as substrate after 1 hr by dixon plot analysis
T1 sequence (P09057 whole entry): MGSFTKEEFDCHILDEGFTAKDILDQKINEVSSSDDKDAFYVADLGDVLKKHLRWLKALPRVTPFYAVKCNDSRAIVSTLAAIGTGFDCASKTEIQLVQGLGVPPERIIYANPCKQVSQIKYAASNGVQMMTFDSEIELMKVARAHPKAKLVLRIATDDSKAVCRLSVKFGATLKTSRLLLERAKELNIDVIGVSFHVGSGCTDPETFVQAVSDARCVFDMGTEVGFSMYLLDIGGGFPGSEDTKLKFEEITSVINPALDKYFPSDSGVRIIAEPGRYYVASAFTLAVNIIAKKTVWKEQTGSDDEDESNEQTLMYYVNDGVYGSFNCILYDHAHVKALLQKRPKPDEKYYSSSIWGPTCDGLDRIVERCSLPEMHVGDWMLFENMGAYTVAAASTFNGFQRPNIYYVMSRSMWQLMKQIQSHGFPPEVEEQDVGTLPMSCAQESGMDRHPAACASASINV
Procedure, shortened: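 ODC from livers of rats given thioacetamide 18 h before sacrifice, ~tenfold purified by acid treatment at pH 4.6. Incubation: sodium phosphate pH 7.1, PLP 0.1 µmol, DTT 5 µmol, DL-[1-14C]ornithine 0.043 µmol plus L-ornithine 0.8 µmol in 0.95 mL; 14CO2 release after 1 h at 37 °C; KI from Dixon plots by least-squares fit.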

[2] = molecular target: T1, Ornithine decarboxylase; test: Competitive inhibition of ornithine decarboxylase in rat HTC cells using DL-[1-14C]ornithine as substrate after 1 hr by dixon plot analysis; format: cell-based
Procedure, shortened: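 HTC hepatoma cell ODC; sodium phosphate pH 7.1 assay with PLP 0.1 µmol, DTT 5 µmol, DL-[1-14C]ornithine 0.043 µmol, L-ornithine 0.8 µmol, final 0.95 mL; enzyme added to start; 14CO2 measured after 1 h at 37 °C. KI from Dixon plots, or for some values from ID50 at ornithine equal to KM, taking KI = ID50/2.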

[3] = molecular target: T2, Ornithine decarboxylase (Bos taurus, UniProt P27117); test: Competitive inhibition of bull prostate ornithine decarboxylase using DL-[1-14C]ornithine as substrate after 1 hr by dixon plot analysis; design: species or system Prostate gland
T2 sequence (P27117 whole entry): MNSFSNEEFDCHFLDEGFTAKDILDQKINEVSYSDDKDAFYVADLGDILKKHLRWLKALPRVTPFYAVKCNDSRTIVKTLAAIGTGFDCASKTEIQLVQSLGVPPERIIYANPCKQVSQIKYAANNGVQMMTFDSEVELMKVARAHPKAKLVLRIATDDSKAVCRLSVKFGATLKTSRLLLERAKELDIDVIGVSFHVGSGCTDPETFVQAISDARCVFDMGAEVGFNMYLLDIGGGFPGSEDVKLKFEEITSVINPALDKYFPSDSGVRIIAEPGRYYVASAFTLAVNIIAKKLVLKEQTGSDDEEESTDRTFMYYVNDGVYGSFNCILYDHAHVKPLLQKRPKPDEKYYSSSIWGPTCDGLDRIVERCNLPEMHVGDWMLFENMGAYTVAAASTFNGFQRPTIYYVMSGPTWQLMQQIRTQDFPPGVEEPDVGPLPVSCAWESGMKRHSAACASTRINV
Procedure, shortened: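 Bull prostate ODC purified ~fourfold: homogenized at 4 °C in Tris-HCl 10 mM pH 7.2, sucrose, EDTA, DTT 5 mM, PLP 0.1 mM; 20000g and 105000g spins, 20–50% (NH4)2SO4 cut, dialysis. Assay in 0.95 mL Tris-HCl pH 7.2 with PLP 0.1 µmol, DTT 5 µmol, DL-[1-14C]ornithine 0.043 µmol, L-ornithine 0.8 µmol; 14CO2 counted after 1 h at 37 °C; KI from Dixon plots, least-squares fit.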

[4] = Binding affinity to pyridoxal-phosphate
[5] = molecular target: T3, Ornithine decarboxylase (Rattus norvegicus) (UniProt P09057); test: Inhibition of rat prostate ornithine decarboxylase at 10 mM; conditions: Prostate gland
T3 sequence (whole entry): T1 sequence (P09057 whole entry)

[6] = molecular target: T3, Ornithine decarboxylase (Rattus norvegicus); test: Competitive inhibition of rat liver ornithine decarboxylase using DL-[1-14C]ornithine as substrate at 0.25 mM after 1 hr by dixon plot analysis
[7] = molecular target: Ornithine decarboxylase (Bos taurus); test: Inhibition of bull prostate ornithine decarboxylase
[8] = molecular target: T3, Ornithine decarboxylase (Rattus norvegicus); test: Competitive inhibition of rat liver ornithine decarboxylase using DL-[1-14C]ornithine as substrate at 4 mM after 1 hr by dixon plot analysis
[9] = molecular target: T3, Ornithine decarboxylase (Rattus norvegicus); test: Competitive inhibition of rat liver ornithine decarboxylase using DL-[1-14C]ornithine as substrate at 1 mM after 1 hr by dixon plot analysis
[10] = molecular target: T3, Ornithine decarboxylase (Rattus norvegicus); test: Competitive inhibition of ornithine decarboxylase in rat HTC cells using DL-[1-14C]ornithine as substrate at 1 mM after 1 hr by dixon plot analysis; format: cell-based
[11] = molecular target: T1, Ornithine decarboxylase; test: Competitive inhibition of Sprague-Dawley rat prostate ornithine decarboxylase using DL-[1-14C]ornithine as substrate by liquid scintillation counting analysis; design: species or system Prostate gland

| Ki [1] | Ki [3] | Kd [4] | SMILES | further results |
| --- | --- | --- | --- | --- |
| 19 µM | 20 µM | 2350 µM | C[C@](N)(CCCN)C(=O)O | Ki ([2]; read-out: Ki): 20 µM |
| 1300 µM | 1000 µM | – | C[C@@](N)(CCCN)C(=O)O | Ki ([2]; read-out: Ki): 1050 µM |
| 120 µM | 70 µM | – | NCCCC(N)c1nnn[nH]1 (centres undefined) | Ki ([2]; read-out: Ki): 140 µM |
| 70 µM | – | – | N[C@H]1CC[C@](N)(C(=O)O)CC1 | Ki ([2]; read-out: Ki): 70 µM |
| – | – | – | NCCC[C@@H](N)C(=O)O | inhibition [5]: 25% |
| – | – | – | N[C@H]1CC[C@@](N)(C(=O)O)CC1 | inhibition [6]: inactive |
| 500 µM | 740 µM | 5360 µM | CNCCCC(C)(N)C(=O)O (racemic) | – |
| 40 µM | – | – | CC(N)(CCCN)C(=O)O (racemic) | Ki ([2]; read-out: Ki): 40 µM |
| – | – | – | NC/C=C/C(N)C(=O)O (racemic) | Ki [7]: 4400 µM |
| – | – | – | CC(N)(CCCCN)C(=O)O (racemic) | inhibition [8]: inactive |
| – | – | – | CC(N)(CCN)C(=O)O (racemic) | inhibition [8]: inactive |
| – | – | – | CN(C)CCCC(C)(N)C(=O)O (racemic) | inhibition [9]: inactive |
| – | – | – | NCCC(O)C(N)C(=O)O (racemic) | inhibition [10]: inactive |
| – | – | – | NCCCC(N)(CO)C(=O)O (racemic) | inhibition [9]: inactive |
| – | 4400 µM | 900 µM | CC(N)(CCCNCCCN)C(=O)O (racemic; 3) | Ki ([2]; htc): Not Active |
| – | 5500 µM | – | CC(N)(CCCNCCCN)C(=O)O (racemic; 8) | – |
| – | – | 1250 µM | NCCC[C@H](N)C(=O)O [ORNITHINE] | – |
| – | – | 800 µM | NCCCCN [PUTRESCINE] | – |
| – | 3000 µM | 700 µM | NCCCCNCCCN [SPERMIDINE] | Ki [11]: 2700 µM |
